Screening data (PubChem BioAssay)
An excerpt weighted towards active compounds, which were near 1.9% of everything screened.
STEP block: STEP phosphatase inhibitors, primary screen, biochemical, fluorescence intensity, uHTS; Tyrosine-protein phosphatase non-receptor type 5 (Homo sapiens), P54829; recombinant STEP, OMFP fluorogenic substrate; inhibition, % at 20 µM; 360,000 tested, 0.25% active; AID 588621, 2011;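 active means inhibition at 20 µM, scaled per plate between control wells, above about 37%, limit read from the data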;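 further: 0% = DMSO with enzyme and substrate and 100% = substrate only without enzyme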
Target sequence (P54829 whole entry, looked up): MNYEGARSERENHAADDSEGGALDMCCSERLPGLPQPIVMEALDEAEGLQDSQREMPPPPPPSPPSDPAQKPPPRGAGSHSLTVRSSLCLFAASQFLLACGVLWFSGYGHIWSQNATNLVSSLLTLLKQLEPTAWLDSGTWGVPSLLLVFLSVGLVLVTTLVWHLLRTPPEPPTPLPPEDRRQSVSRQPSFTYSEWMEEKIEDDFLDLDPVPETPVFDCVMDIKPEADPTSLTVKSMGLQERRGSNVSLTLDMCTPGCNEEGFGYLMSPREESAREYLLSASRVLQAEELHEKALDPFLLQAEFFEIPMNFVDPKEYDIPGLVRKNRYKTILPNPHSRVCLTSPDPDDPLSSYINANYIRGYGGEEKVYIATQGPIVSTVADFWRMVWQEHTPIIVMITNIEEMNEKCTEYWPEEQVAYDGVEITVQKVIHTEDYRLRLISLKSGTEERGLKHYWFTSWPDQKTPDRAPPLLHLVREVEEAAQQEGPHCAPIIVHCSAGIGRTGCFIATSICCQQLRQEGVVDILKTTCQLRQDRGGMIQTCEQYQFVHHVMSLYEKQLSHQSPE
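Measure: Control-normalized % inhibition with plate pattern correction | Test system: STEP phosphatase, cell-free reaction | Medium: pH 6.0 Bis-Tris with DTT and Tween 20 | Technique: Fluorescence, 480/540 nm | Times: Reaction 20 min, ambient temperature | Doses: Single compound dose of 20 µM, 1% DMSO final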
UBC9 SUMO inh: inhibitors of in vitro SUMOylation cascade, primary screen, biochemical, HTRF, uHTS | inhibition, % at 35 µM | SUMO-conjugating enzyme UBC9 (Homo sapiens), P63279 | 290,000 tested, 0.36% active | HTRF SUMOylation assay, SAE1/SAE2 + UBC9 | AID 2006, 2009; in the data active means inhibition above about 50%, passing the limit was not always enough
Scp-1 inhibitor: Scp-1 phosphatase inhibitors, primary screen, biochemical, colorimetric, uHTS; 340,000 tested, 0.88% active; Recombinant Scp1, phosphopeptide, malachite green phosphate absorbance; inhibition, % at 20 µM;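 active means inhibition above about 50% at 20 µM, limit read from the data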;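 further: plate controls were DMSO wells with enzyme for no effect and wells lacking enzyme for full effect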
Target sequence (Q9GZU7 76-261 limits assumed): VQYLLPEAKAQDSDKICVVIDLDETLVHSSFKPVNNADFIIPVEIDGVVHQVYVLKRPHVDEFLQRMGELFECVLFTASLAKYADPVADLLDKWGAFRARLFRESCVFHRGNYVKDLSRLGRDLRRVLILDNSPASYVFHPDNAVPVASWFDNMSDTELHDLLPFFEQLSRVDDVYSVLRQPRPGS
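Test system: SCP-1 phosphatase catalytic domain, residues 76-261 | Compound dosing: One concentration, 20 µM, with 1.0% DMSO | Schedule: 45 min room-temperature reaction, 5 min colour, 30 min stabiliser | Detection: Absorbance at 630 nm | Read-out basis: % inhibition of SCP-1 phosphate liberation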
DNMT1 inh: human DNMT1 methyltransferase inhibitors, primary screen, biochemical, molecular beacon, fluorescence, HinP1I cleavage, uHTS | DNA (cytosine-5)-methyltransferase 1 (Homo sapiens), P26358 | inhibition (reported as % activation of signal), % at 10 µM | 360,000 tested, 0.83% active | AID 588458, 2011; in the data active means inhibition above about 50%
SUMO1 PPI mod: modulators of SUMO1 protein-protein interactions, primary screen, biochemical, uHTS. inhibition, % at 20 µM. Small ubiquitin-related modifier 1 (Homo sapiens), P63165. 360,000 tested, 0.33% active. SUMO1 binding to a labelled peptide, TR-FRET, 1 h; in the data active means inhibition above about 37%
LMPTP inh: LMPTP phosphatase inhibitors, primary screen, biochemical, fluorescence intensity, uHTS; Low molecular weight phosphotyrosine protein phosphatase (Homo sapiens), P24666; 360,000 tested, 0.22% active; recombinant LMPTP-A, OMFP fluorogenic substrate; inhibition, % at 20 µM;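 active means compounds that cut the enzyme signal by at least half of the control window in the single-dose screen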;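 further: plate controls were DMSO wells with enzyme plus substrate for no effect and substrate without enzyme for full effect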
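Buffer or medium: Bis-Tris pH 6.0, DTT, detergent; Assay system: LMPTP-A enzyme; Quantity: 0.625 nM enzyme; Detection: endpoint fluorescence intensity; Times: 50 min dark incubation at room temperature; Controls: substrate-only low control, DMSO enzyme-plus-substrate high control; Doses: single 20 µM dose; Read-out: percent inhibition versus substrate-only and uninhibited controls; Reagent: 400 µM OMFP.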
Scp-1 conf: Scp-1 phosphatase inhibitors, retest, confirmation, biochemical, colorimetric, single concentration | AID 540281, 2011 | inhibition, % at 20 µM | recombinant SCP-1 catalytic domain, phosphate release, malachite green absorbance | shares compounds with Scp-1 inhibitor | 2,500 tested, 61% active;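 further: plate controls were DMSO with enzyme for no effect and buffer wells lacking enzyme for full effect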
MG interference: colorimetric readout interference by compounds, confirmation, artefact control for Scp-1 inhibitor project, biochemical, single concentration; shares compounds with Scp-1 inhibitor; Colorimetric interference counterscreen, malachite green absorbance 630 nm; apparent inhibition (interference), % at 20 µM; 2,500 tested, under 10 active; AID 540313, 2011;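 further: compounds added after enzyme reaction finished so only phosphate colour detection is probed; plate controls were DMSO wells with completed Scp-1 reaction for no effect and substrate wells lacking enzyme for full effect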
Scp1 DSF: Scp-1 binding by thermal shift, confirmation, orthogonal assay for Scp-1 inhibitor project, biophysical, differential scanning fluorimetry; thermal shift relative to vanadate control, % at 40 µM; shares compounds with Scp-1 inhibitor; Recombinant SCP1, Sypro Orange thermal shift Tm; 1,500 tested, 25% active;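 active means substances whose mean melting-temperature shift, as a percentage of the reference inhibitor's shift, reaches about 5.3%, limit read from the data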;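 further: 0% = Tm of DMSO wells and 100% = Tm with sodium orthovanadate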
Beacon interf DR: spectral interference with molecular beacon fluorescence, dose response, artefact control for DNMT1 inhibitor project, biochemical, fluorescent molecular beacon. shares compounds with DNMT1 inh. spectral interference counter-screen. IC50, µM. 200 tested, under 10 active; call rule not given here
DNMT1 confirm: DNMT1 methyltransferase inhibitor retest, confirmation, biochemical, molecular beacon, fluorescence, single concentration; shares compounds with DNMT1 inh; DNMT1 molecular beacon HinP1I cleavage; inhibition, % at 10 µM; 2,300 tested, 8% active;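 active means average inhibition of at least 30% in the single-concentration confirmation test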
DNMT1 interf: beacon fluorescence artifact counter-screen. shares compounds with DNMT1 inh. DNMT1 molecular beacon spectral interference counterscreen, fluorescence 485/520. activation (fluorescence interference), % at 10 µM. 2,300 tested, 1% active;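 active means activation of at least 30% at 10 µM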;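 further: DNMT1 catalytic domain with a HinP1I cleavage step and a FAM/dabcyl DNA beacon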
The depositor's hits bear a star; · = no result shown.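 How the source made its calls, unless noted: active means inhibition of at least 30% at 20 µM; inactive means the rest.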

SMILES	STEP block	UBC9 SUMO inh	Scp-1 inhibitor	DNMT1 inh	SUMO1 PPI mod	LMPTP inh	Scp-1 conf	MG interference	Scp1 DSF	DNMT1 confirm	DNMT1 interf	others
Cc1cc(NC(=O)CSc2sc3c(O)cc(=O)[nH]c3c2C#N)ccc1Br	8.3	2.3	59.1*	61.1*	12.6	39.6	51.9*	-17.8	16.6*	3.3	1.8
CC(C)(C)NS(=O)(=O)c1ccc(NC(=O)C2CC(=O)N(CCc3ccc(F)cc3)C2)cc1 (stereo not drawn)	0.6	24.3	-4.4	-11.9	1.7	-0.6	·	·	·	·	·
CCCn1c(SCC(=O)NCc2ccccc2)nnc1-c1ccncc1	0.9	-10.5	-1.0	1.6	-0.9	-1.8	·	·	·	·	·
Cc1ccccc1NC(=O)Cn1nnc(S(=O)(=O)c2ccc(C(C)(C)C)cc2)c1N	20.9	35.5	106.0*	60.6*	9.9	47.6	75.8*	-18.9	-28.8	-1.3	2.3
O=C(/C=C/c1ccco1)OCC(=O)N1CCCCC1	40.9*	·	96.2*	50.3*	-14.0	14.8	50.6*	-19.9	-8.3	-1.3	-0.2
C=C(C)C(=O)Nc1cccc(C2=NOC3(C2)C[C@H](C(N)=O)N(C(=O)COc2ccc(Cl)cc2)C3)c1 (stereo partly drawn)	5.0	-4.2	72.1*	98.2*	103.6*	1.2	75.2*	2.0	-7.9	63.6*	-1.6	Beacon interf DR=>99
O=C(OCc1cc(=O)n2c(n1)sc1ccccc12)c1ccc(O)cc1	3.4	-13.9	63.9*	56.2*	9.2	1.7	53.5*	-20.8	-8.8	1.2	2.3
Cc1cccc(N(C)S(=O)(=O)c2csc(C(N)=O)c2)c1	-1.5	-11.0	-5.7	-0.5	-1.9	-1.6	·	·	·	·	·
CCOC(=O)C1CCN(C(=O)c2ccccc2)c2scc(-c3ccccc3)c2C1=O (stereo not drawn)	3.1	·	·	-3.5	2.9	1.4	·	·	·	·	·
COC(=O)C1=COC(OC2OC(CO)C(O)C(O)C2O)C2C1C=CC2(O)CO (stereo not drawn)	13.7	25.1	58.2*	89.8*	19.5	5.7	34.2*	-10.9	-6.4	2.6	-1.3
Cc1ccc(N2CC(C(=O)Nc3nnc(SCCC4OCCO4)s3)CC2=O)cc1 (stereo not drawn)	-3.1	11.1	-8.3	-1.2	7.4	-0.6	-22.1	-18.6	·	·	·
CCOC(=O)C(C)N1C(=O)S/C(=C\c2ccc(-c3ccccc3C(=O)O)o2)C1=O (stereo not drawn)	26.3	34.0	51.9*	100.4*	46.5*	5.9	53.5*	-12.0	10.6*	45.1*	-3.0	Beacon interf DR=>99
O=C(Nc1nccs1)c1cc(-c2ccco2)nc2ccccc12	-2.0	·	50.5*	54.8*	1.4	20.9	60.5*	-9.8	8.6*	16.1	-1.2
O=C(NNC(=O)c1cc2cc3ccccc3nc2s1)c1cccc(C(F)(F)F)c1	29.2	19.5	75.1*	50.8*	0.3	27.7	71.2*	-14.0	-15.8	0.8	4.1
CCCCC(=O)NC(=S)Nc1c(C)cc(Br)cc1C	1.9	5.6	-0.9	1.5	-1.5	1.6	·	·	·	·	·
CCCCNc1c(-c2ccc(OC)c(SC3CCCCC3)c2)nc2ccc(C)cn12	6.0	·	23.2	-17.1	-20.5	10.5	·	·	·	·	·
Cc1cc(C)c(S(=O)(=O)N2CCN(CCN3C(=O)c4cccc5cccc(c45)C3=O)CC2)cc1[N+](=O)[O-]	·	9.3	·	·	·	·	·	·	·	·	·
CC(=O)Nc1cc(=O)c2cccnc2[nH]1	10.3	·	81.5*	63.2*	31.4	64.2*	61.1*	-4.9	1.7	16.2	6.8
O=C(CCS(=O)(=O)c1ccc(Br)cc1)N1CCCCCC1	3.3	0.4	79.2*	100.2*	43.3*	0.1	66.0*	-14.5	-4.3	6.8	3.5
NS(=O)(=O)c1ccc(CCNC(=O)c2cnccn2)cc1	-0.8	5.1	-3.4	1.2	-0.8	-0.6	·	·	·	·	·
Cc1ccc(-n2nc3c(N4CCC(C(=O)NCCc5ccco5)CC4)nnc(C)c3c2C)cc1	4.4	·	3.4	0.8	15.3	47.9	·	·	·	·	·
Cn1nnnc1SCC(=O)NCc1ccco1	0.5	6.7	0.3	0.9	1.1	-1.4	·	·	·	·	·
COc1cccc(-c2nc(NC3CCCC3)c3ccccc3n2)c1O	0.4	3.6	-4.0	-8.3	8.7	10.3	·	·	·	·	·
COc1ccc(CNC(=O)COC(=O)c2ccc(S(=O)(=O)NCc3ccco3)cc2)cc1	6.5	·	55.5*	51.3*	2.4	2.1	61.1*	-11.8	-0.9	-0.4	0.5
COc1cccc(CN2CCC2(C)C(=O)Nc2ccc(C)c(O)c2)c1F (stereo not drawn)	-4.0	·	·	-2.4	1.9	-0.3	·	·	·	·	·
COc1ccc(Br)cc1S(=O)(=O)N1CCN=C1c1ccccc1	-2.3	-5.0	-6.7	-1.5	-5.7	0.3	·	·	·	·	·
Cc1ccc([C@@H]2CC(=O)[C@@H]3CN(S(=O)(=O)c4ccc(C)cc4)[C@H](c4ccccc4)C[C@@H]3N2S(=O)(=O)c2ccc(Cl)cc2)cc1	0.3	·	·	2.9	8.1	-0.1	·	·	·	·	·
COc1ccc(N/N=C(/C)c2cnnc(-c3ccccc3)n2)cc1	2.5	36.5	11.1	33.4	-23.9	17.9	·	·	·	·	·
